# RanGTP-Impb inh = inhibitors of RanGTP-importin-beta interaction, primary screen, biochemical, FRET, CFP-Ran, YFP-importin-beta, homogeneous; cell-free CFP-Ran/YFP-importin-beta FRET ratio; inhibition, % (no concentration beside the values); hit rate 1.1% among 300,000;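 active = more than half of the replicate wells show a fall in the fluorescence ratio signal beyond about 16%, limit read from the data, passing the limit was not always enough; inconclusive = exactly half of the replicate wells pass the set limit; inactive = fewer than half of replicates pass the limit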;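 note: 0% = DMSO wells and 100% = Ran loaded with GDP instead of GTP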
# Runt-CBFb FRET = Runt domain-CBFb interaction inhibition | AID 1496 | inhibition, % at 20 µM | Cerulean-Runt/Venus-CBFb FRET ratio 530/480, 1 h | Q01196+Q13951 | hit rate 0.46% among 220,000;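 active = inhibition over about 50% at 20 µM in the single-dose screen, limit read from the data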;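 note: 0% = DMSO wells and 100% = excess unlabeled CBFb competitor control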
#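 Doses: 20 µM compound in 1% DMSO | Material: Cerulean-labeled Runt domain protein | Amount: Each fluorescent fusion protein 100 nM | Schedule: Two 1 h room-temperature incubations shielded from light | Measured by: FRET fluorescence | Evaluation: Loss of energy transfer signal | Controls: Unlabeled CBFb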
# IMP-1 inh-1 = blocks Pseudomonas aeruginosa IMP-1 metallo-beta-lactamase; hit rate 0.45% among 290,000; inhibition, % at 5.6 µM; purified IMP-1, nitrocefin hydrolysis, epi-absorbance fluorescence; AID 1556;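 active = inhibition above the mean plus 3 SD of all compounds in the same screening run, cut at about 4.5% in these data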;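 note: 0% = IMP-1 with DMSO and 100% = DMSO wells lacking enzyme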
#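 System – purified recombinant IMP-1 beta-lactamase · Input – IMP-1 dispensed at 0.2 nM · Timing – 15 min preincubation plus 25 min reaction at 25 °C · Signal – Epi-absorbance fluorescence, 480 nm excitation, 530 nm emission · Measure – percent IMP-1 inhibition derived from blank-referenced optical density · Controls – Enzyme-plus-DMSO low control, enzyme-free DMSO high control · Replication – singlicate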
# Runt-SMMHC FRET = blocks binding of human RUNX1 Runt domain to CBFb-SMMHC; AID 1434; inhibition, % at 20 µM; Q01196+Q13951; Cerulean-Runt/Venus-CBFb-SMMHC FRET ratio 530/480, 1 h; hit rate 0.74% among 220,000;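 active = mean inhibition across duplicate retests at 20 µM reaching about 50%, limit read from the data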;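 note: 0% = DMSO wells and 100% = wells with excess untagged CBFb-SMMHC; inhibitors lower the FRET ratio by blocking Runt binding to CBFb-SMMHC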
# VIM-2 inh = blocks Pseudomonas aeruginosa VIM-2 metallo-beta-lactamase. purified VIM-2, nitrocefin hydrolysis, epi-absorbance fluorescence. inhibition, % at 5.6 µM. hit rate 0.89% among 290,000. AID 1527;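 active = inhibition above the mean of all tested compounds plus 3 SD, cutoff set per screening run, cut at about 7.5% in these data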;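 note: red hydrolysis product quenches plate fluorescence so inhibitors raise well fluorescence; 0% = enzyme with DMSO and 100% = DMSO without enzyme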
# IMP-1 inh-2 = blocks IMP-1 metallo-beta-lactamase in VIM-2 selectivity screen; purified IMP-1, nitrocefin hydrolysis, epi-absorbance fluorescence; 1,300 tested, under 10 active; shares compounds with VIM-2 inh; inhibition, % at 5.6 µM; call rule not given here;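 note: 0% = enzyme with vehicle and 100% = vehicle without enzyme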
# VIM-2 FRET ctr = inhibits VIM-2 in FRET assay to exclude epi-absorbance artifacts. hit rate 23% among 1,300. AID 1857. inhibition, % at 5.6 µM. purified VIM-2, CCF2 FRET substrate hydrolysis. shares compounds with VIM-2 inh;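 active = inhibition above the mean of all tested compounds plus 3 SD, cut at about 19% in these data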;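 note: 0% = VIM-2 plus DMSO and 100% = no enzyme wells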
# TEM-1 inh = blocks E. coli TEM-1 beta-lactamase in VIM-2 selectivity screen | inhibition, % at 5.6 µM | AID 1866 | shares compounds with VIM-2 inh | hit rate 3% among 1,300 | Purified TEM-1, nitrocefin hydrolysis, epi-absorbance fluorescence;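 active = inhibition above that campaign's mean inhibition plus 3 SD, cut at about 0.46% in these data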;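 note: 0% = TEM-1 with DMSO and 100% = TEM-1 with 100 µM potassium clavulanate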
# Target sequence (P62593 whole entry, looked up): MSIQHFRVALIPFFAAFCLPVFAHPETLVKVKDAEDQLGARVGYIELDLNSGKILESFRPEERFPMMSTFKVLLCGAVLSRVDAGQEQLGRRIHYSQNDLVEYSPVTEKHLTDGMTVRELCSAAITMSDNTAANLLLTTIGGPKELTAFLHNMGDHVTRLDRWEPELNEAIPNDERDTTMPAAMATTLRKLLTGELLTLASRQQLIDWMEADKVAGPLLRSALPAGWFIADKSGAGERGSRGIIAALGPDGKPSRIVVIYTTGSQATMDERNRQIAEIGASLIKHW
# VIM-2 confirm 2 = confirmation of P. aeruginosa VIM-2 metallo-beta-lactamase inhibitors; hit rate 96% among 1,300; purified VIM-2, nitrocefin hydrolysis, epi-absorbance; shares compounds with VIM-2 inh; inhibition, % at 5.6 µM;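 active = inhibition of the VIM-2 beta-lactamase enzyme above about 11% from the earlier first-round screen, limit read from the data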;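 note: 0% = VIM-2 with DMSO and 100% = buffer wells without enzyme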
# Starred values were filed as active, the others as inactive; ? = inconclusive; . = not tested or not shown; + = active, no number. Rows were chosen to be rich in hits. Some 2.6% of all compounds tested hit in one or more screens of this group.
SMILES,RanGTP-Impb inh,Runt-CBFb FRET,IMP-1 inh-1,Runt-SMMHC FRET,VIM-2 inh,IMP-1 inh-2,VIM-2 FRET ctr,TEM-1 inh,VIM-2 confirm 2
O=C(O)c1ccccc1Sc1ncnc2sc3c(c12)CCC3,-2.1,-27.7,-2.4,6.2,29.2*,-4.2,60.7*,-6.3,37.2*
Cc1nn2c(-c3ccc(F)cc3)ccnc2c1Cl,-3.0,.,-2.2,.,59.2*,-3.4,-3.8,-5.4,70.0*
Cn1nc(-c2ccc(OCC(=O)Nc3cccnc3)cc2)c2ccccc2c1=O,?,1.6,-3.4,-4.0,20.4*,-4.0,1.7,-7.2,30.9*
OC(CNCCc1ccc(C(F)(F)F)cc1)COC(c1ccccc1)c1ccccc1 (stereo not given),-0.9,.,-0.8,.,-4.1,.,.,.,.
COc1ccc(-c2c(C#N)c(N)nc3c2CCCC3)cc1OC,-1.6,.,-2.4,.,-0.1,.,.,.,.
O=c1oc2c(CN3CCOCC3)c(O)ccc2c2ccccc12,-5.5,.,-1.4,-13.5,5.8,.,.,.,.
CCN(CC)CCNC(=O)c1cn(CC)c2cc(N3CCN(C)CC3)c(F)cc2c1=O,-0.5,.,0.9,.,12.2*,-1.9,0.2,-2.6,26.7*
CCOC(=O)N=S(N)(=O)c1ccc(Cl)cc1 (stereo not given),1.2,0.6,0.3,-1.3,15.5*,1.4,32.5*,-4.5,26.4*
O=C(CSc1nnc(-c2cccs2)n1CC1CCCO1)c1cc2ccccc2o1 (stereo not given),2.4,1.0,-2.0,1.2,13.8*,-3.6,30.7*,-9.4,17.2*
Cc1ccc(C)c(S(=O)(=O)N2CCN(C(=O)c3sccc3C)CC2)c1,3.1,.,.,.,.,.,.,.,.
O=C(NCc1cccnc1)C1c2ccccc2C(=O)N1Cc1ccccc1 (stereo not given),5.6,0.4,-1.8,-0.3,-0.3,.,.,.,.
COc1ccc(Oc2c(C(F)(F)F)oc3cc(OCC(=O)O)ccc3c2=O)cc1,3.7,.,-3.8,.,-2.7,.,.,.,.
Cc1c(C)c2cc(Cl)c(OCC(=O)NC3CC(C)(C)NC(C)(C)C3)cc2oc1=O,1.9,.,-0.5,.,15.9*,-2.7,3.1,-5.3,21.6*
Cc1ccc2c(c1)N(CC(=O)N1CCCCC1)C(=O)C(C)O2 (stereo not given),-0.5,.,-1.8,.,-2.2,.,.,.,.
CCN(CC)c1nc(-c2ccc(C(=O)NN)cc2)nc(-c2ccc(C(=O)NN)cc2)n1,2.9,.,-3.0,.,75.3*,-3.2,3.7,-5.6,84.8*
CCOC(=O)CC1=C(C(=O)OCC)C(c2ccncc2)C(C#N)=C(N)O1 (stereo not given),.,-1.4,-1.8,0.0,-1.1,.,.,.,.
CC(C)CCNC(=O)c1cc2c(=O)n3ccccc3nc2s1,?,.,-2.4,.,4.8,.,.,.,.
CCCn1c(=N)c(S(=O)(=O)c2ccccc2)cc2c(=O)n3cccc(C)c3nc21,144.6*,.,-1.4,.,15.0*,-3.6,-1.1,-6.7,23.0*
Nc1ccc(C(=O)CC(=O)Nc2ccc(Cl)cc2)cc1,0.1,.,-1.4,.,-2.9,.,.,.,.
O=C(CN1C(=O)CSc2ccc(S(=O)(=O)N3CCCCC3)cc21)NCc1ccccc1,4.1,.,-0.5,.,0.9,.,.,.,.
O=c1[nH]c(CN2CCN(c3ccc(F)cc3)CC2)nc2ccccc12,-2.6,-1.8,-4.3,2.3,55.5*,-4.2,-2.1,-7.0,-0.5
COc1ccc(C)cc1Nc1c2c(nc3ccccc13)CCC2,-1.0,.,-1.2,.,19.4*,-3.1,-0.4,-6.0,28.4*
Cc1nc2ccccc2c2oc(C(=O)NCCN3CCN(C)CC3)cc12,2.7,2.6,-5.6,0.8,41.8*,-4.1,0.8,-8.4,53.4*
CN(C)CCCNc1nc(-c2ccc(Cl)cc2)nc2ccccc12,1.4,.,-3.1,.,0.6,.,.,.,.
NC(=O)c1c(N)sc2c1CCCC2,-10.5,13.1,-0.3,-3.4,-0.6,.,.,.,.
SMILES,RanGTP-Impb inh,Runt-CBFb FRET,IMP-1 inh-1,Runt-SMMHC FRET,VIM-2 inh,IMP-1 inh-2,VIM-2 FRET ctr,TEM-1 inh,VIM-2 confirm 2
O=C(CCCSc1ccc(Cl)cc1)Nc1ccccc1O,3.1,.,-1.3,.,-3.7,.,.,.,.
N#CCCN(C(=O)Nc1ccccc1)c1ccccc1,0.9,1.1,-1.9,-0.6,-3.6,.,.,.,.
COc1ccc(Nc2nc3c(C)cccc3cc2C#N)c(OC)c1,-4.0,-32.1,-1.5,-75.9,-2.7,.,.,.,.
CCC1CN(S(=O)(=O)c2cc(-c3cc(C)no3)ccc2OC)c2cc(C)ccc2O1 (stereo not given),-2.4,.,-1.8,.,-1.7,.,.,.,.
CC1=CC(C)C(C(=O)O)C(C(=O)Nc2cccnc2)C1 (stereo not given),5.5,3.4,0.5,-1.5,-2.4,.,.,.,.
CC1CCCCN1CCNC(=O)C1CC(=O)N(c2ccc(F)c(Cl)c2)C1 (stereo not given),1.3,0.8,-2.8,0.7,-5.7,.,.,.,.
Cc1ccc(C2=NCCn3nc4cc([N+](=O)[O-])ccc4c32)cc1,-1.2,.,.,.,.,.,.,.,.
CCOc1ccccc1C(=O)NC(C)c1ccc(-n2ccnc2)cc1 (stereo not given),?,.,-4.2,.,26.1*,-4.2,8.2,-7.1,33.6*
c1cncc(-c2nc(NCCCn3ccnc3)c3ccccc3n2)c1,-11.1,-0.2,1.8,3.2,32.0*,-2.6,-16.3,-6.6,48.9*
O=C(O)c1cccc2c1C(=O)c1ccccc1-2,?,3.1,0.0,-3.9,13.7*,-4.4,31.4*,-5.9,16.9*
CCOC(=O)C1=C(C)N(c2ccc(OC)cc2)C(=O)/C1=C\c1cccs1,4.5,-2.8,-2.9,-3.6,0.2,.,.,.,.
O=C(O)CCN1C(=O)C2C3CC(C2C1=O)C1C(c2ccccc2)c2sc(=O)n(-c4ccccc4)c2SC31 (stereo not given),8.6,4.1,-1.6,0.4,-5.5,.,.,.,.
CC(C)Sc1nc2c(cnn2-c2ccc(Cl)cc2)c(=O)[nH]1,3.7,.,-1.4,.,-3.1,.,.,.,.
C=CCn1c(=N)c(C(=O)NCCCOC)cc2c(=O)n3cccc(C)c3nc21,+,18.1,-0.3,61.3*,25.5*,-4.4,-87.8,-8.2,29.4*
COc1ccccc1C(=O)COC(=O)/C=C/c1ccccc1,?,.,-1.9,.,12.5*,-4.0,28.5*,-1.7,18.0*
CC(=Nc1ccc(C)c(C)c1)C1=C(O)CSC1=O,1.4,8.5,0.0,2.6,-1.2,.,.,.,.
O=C(COc1ccc2c3c(c(=O)oc2c1)CCC3)Nc1ccc(CN2CCOCC2)cc1,-0.9,.,-3.8,.,17.6*,-2.5,0.2,-6.3,26.6*
CC(C)(C)c1ccc2c(c1)OC(C(=O)N/N=C/c1ccc([N+](=O)[O-])o1)CO2 (stereo not given),-3.7,0.6,-0.6,-6.0,-2.4,.,.,.,.
CC(C)(CO)NC(=O)c1ccc2nc(Cc3cccc(Cl)c3)oc2c1,-3.6,.,-3.2,.,-3.6,.,.,.,.
